# Laboratory results from ChEMBL document CHEMBL1156066 (J Med Chem, 2009).
# pEC50, pIC50: −log10 of the molar value.
# How the values were obtained:
# [1] = test system: Canis familiaris; test: Cardiotoxicity in dog assessed as changes in ECG at 200 mg/kg; assay type: toxicity, organism-based, Canis lupus familiaris; parameters: dose 200 mg/kg; conditions: in vivo
# Procedure, shortened: (§1)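 Dogs were dosed at 200 mpk, with ECG monitored for drug-related changes and plasma Cmax determined.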
# [2] = Aqueous solubility of crystalline form of compound in buffer solution of pH 1.5 at 25 degC; assay type: physicochemical
# [3] = Cytotoxicity against human neuronal tumor cells; assay type: cell-based
# [4] = Ratio of plasma concentration in monkey at 5 mg/kg, po to EC50 for HIV1 clinical isolates; assay type: ADME, organism-based; parameters: dose 5 mg/kg, route oral; conditions: in vivo
# [5] = Aqueous solubility of crystalline form of compound in buffer solution of pH 10 at 25 degC; assay type: physicochemical
# [6] = target: T1, Cytochrome P450 3A4 (Homo sapiens, UniProt P08684); test: Inhibition of recombinant CYP3A4 using benzyloxy-4-(trifluoromethyl)coumarin as substrate; assay type: ADME
# T1 sequence (P08684 whole entry): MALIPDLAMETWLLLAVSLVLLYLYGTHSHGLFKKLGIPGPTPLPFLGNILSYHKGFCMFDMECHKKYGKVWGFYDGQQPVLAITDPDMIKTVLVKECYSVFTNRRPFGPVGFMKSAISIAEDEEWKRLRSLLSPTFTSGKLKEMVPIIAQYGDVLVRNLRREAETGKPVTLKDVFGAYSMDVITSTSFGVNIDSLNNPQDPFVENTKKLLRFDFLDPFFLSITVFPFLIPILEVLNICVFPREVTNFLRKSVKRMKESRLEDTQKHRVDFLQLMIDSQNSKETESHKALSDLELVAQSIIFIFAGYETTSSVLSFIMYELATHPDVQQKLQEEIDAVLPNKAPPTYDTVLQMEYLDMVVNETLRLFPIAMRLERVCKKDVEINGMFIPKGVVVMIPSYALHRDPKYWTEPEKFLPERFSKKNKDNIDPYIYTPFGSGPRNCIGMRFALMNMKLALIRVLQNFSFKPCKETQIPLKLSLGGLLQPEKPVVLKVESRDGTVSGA
# [7] = target: Voltage-gated inwardly rectifying potassium channel KCNH2 (Homo sapiens, UniProt Q12809); test: Inhibition of human ERG by channel flux assay
# Chain of Voltage-gated inwardly rectifying potassium channel KCNH2 (Q12809 whole entry): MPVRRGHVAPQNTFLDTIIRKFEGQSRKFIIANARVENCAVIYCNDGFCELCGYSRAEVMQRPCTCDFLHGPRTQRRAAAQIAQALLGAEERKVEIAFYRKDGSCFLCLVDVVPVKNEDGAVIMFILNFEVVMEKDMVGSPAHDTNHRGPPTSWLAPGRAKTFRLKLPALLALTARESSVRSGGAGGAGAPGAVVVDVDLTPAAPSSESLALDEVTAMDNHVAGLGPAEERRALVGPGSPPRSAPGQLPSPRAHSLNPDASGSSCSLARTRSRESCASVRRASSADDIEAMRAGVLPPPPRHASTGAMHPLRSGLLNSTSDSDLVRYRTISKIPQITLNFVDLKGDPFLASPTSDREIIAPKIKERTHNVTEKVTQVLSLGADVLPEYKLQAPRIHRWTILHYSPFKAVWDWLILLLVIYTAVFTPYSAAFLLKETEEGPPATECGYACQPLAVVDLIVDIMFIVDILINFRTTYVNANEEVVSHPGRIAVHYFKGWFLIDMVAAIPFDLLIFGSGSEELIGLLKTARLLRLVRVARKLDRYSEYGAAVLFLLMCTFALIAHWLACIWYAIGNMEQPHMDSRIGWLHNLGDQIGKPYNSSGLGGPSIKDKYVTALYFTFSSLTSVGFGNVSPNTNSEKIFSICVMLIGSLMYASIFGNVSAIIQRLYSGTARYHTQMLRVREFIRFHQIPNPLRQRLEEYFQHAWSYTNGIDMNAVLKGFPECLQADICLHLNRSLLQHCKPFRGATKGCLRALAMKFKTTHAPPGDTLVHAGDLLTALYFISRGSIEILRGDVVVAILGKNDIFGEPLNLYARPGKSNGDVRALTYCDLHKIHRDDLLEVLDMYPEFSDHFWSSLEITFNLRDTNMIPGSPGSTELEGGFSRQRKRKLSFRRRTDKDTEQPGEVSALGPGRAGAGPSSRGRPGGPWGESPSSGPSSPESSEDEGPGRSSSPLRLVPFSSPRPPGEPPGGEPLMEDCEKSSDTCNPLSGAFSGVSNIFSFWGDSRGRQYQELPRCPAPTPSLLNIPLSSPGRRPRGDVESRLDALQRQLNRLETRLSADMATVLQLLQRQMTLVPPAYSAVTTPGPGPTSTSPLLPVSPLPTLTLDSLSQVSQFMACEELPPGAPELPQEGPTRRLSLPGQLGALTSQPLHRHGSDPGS
# [8] = Cytotoxicity against HEK cells; assay type: cell-based, HEK293; conditions: human
# [9] = Permeability across human Caco-2 cell membrane at pH 6.5; assay type: ADME, cell-based; conditions: Caco-2, pH 6.5, read-out: permeability
# [10] = Ratio of plasma concentration in rat at 5 mg/kg, po to EC50 for HIV1 clinical isolates; assay type: ADME, organism-based; parameters: dose 5 mg/kg, route oral; conditions: in vivo
# [11] = Oral bioavailability in monkey at 5 mg/kg; assay type: ADME, organism-based, Macaca mulatta; conditions: rhesus monkey, in vivo
# [12] = Metabolic stability in human liver microsomes assessed as half life; assay type: ADME, Microsome
# [13] = Inhibition of HIV1 LAI gp120/CD4 interaction in human HeLa67 cells assessed as inhibition of viral entry after 3 days by luciferase reporter gene assay; assay type: cell-based
# Procedure, shortened: (§2)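 HeLa 67 cells (HeLa expressing CD4, CCR5 and CXCR4; DMEM, 10% heat-inactivated FBS, penicillin/streptomycin) were plated at 10^5 cells/well the day before infection. They were then infected with HIV LAI-Δenv-luc pseudotyped with JRFL or LAI envelope, in the presence of 10-step 3-fold DMSO serial dilutions (30 mM stocks), run in duplicate. After 3 days at 37 C, firefly luciferase was read. EC50 was from a one-site fit.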
# [14] = Stability at pH 2 after 48 hrs; assay type: physicochemical; conditions: buffer, pH 2, 48 h
# Procedure, shortened: (§3)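 The compound was held in solution at pH 2 or pH 7 for 48 h at 37 C and then checked for chemical change.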
# [15] = test system: Human immunodeficiency virus 1; test: Antiviral activity against HIV1 clinical isolates; assay type: functional, organism-based
# [16] = Cytotoxicity against human PBMC; assay type: cell-based
# [17] = Aqueous solubility of crystalline form of compound in buffer solution of pH 6.5 at 25 degC; assay type: physicochemical
# Procedure, shortened: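 Solubility of the crystalline solid was measured 24-72 h after adding it to phosphate buffered solution, pH 6.5, at room temperature.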
# [18] = Oral bioavailability in rat at 5 mg/kg administered as crystalline suspension; assay type: ADME, organism-based; conditions: in vivo
# [19] = target: Cytochrome P450 2C9 (Homo sapiens, UniProt P11712); test: Inhibition of recombinant CYP2C9; assay type: ADME
# Chain of Cytochrome P450 2C9 (P11712 whole entry): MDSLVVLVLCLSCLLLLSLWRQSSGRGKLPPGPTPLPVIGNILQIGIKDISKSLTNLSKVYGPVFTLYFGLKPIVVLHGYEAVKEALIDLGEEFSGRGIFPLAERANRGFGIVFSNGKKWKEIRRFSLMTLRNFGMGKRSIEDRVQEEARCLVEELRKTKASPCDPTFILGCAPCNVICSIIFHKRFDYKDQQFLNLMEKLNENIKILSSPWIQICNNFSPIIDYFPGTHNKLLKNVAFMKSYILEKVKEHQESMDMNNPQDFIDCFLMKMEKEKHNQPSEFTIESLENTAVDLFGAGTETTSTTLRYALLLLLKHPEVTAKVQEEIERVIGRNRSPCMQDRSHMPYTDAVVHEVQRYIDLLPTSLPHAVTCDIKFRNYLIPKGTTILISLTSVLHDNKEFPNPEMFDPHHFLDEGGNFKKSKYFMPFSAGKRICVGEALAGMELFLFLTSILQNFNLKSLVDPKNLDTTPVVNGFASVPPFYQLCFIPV
# [20] = Solubility at pH 4 to 8; assay type: physicochemical; conditions: buffer
# [21] = target: T1, Cytochrome P450 3A4; test: Inhibition of recombinant CYP3A4 using 7-benzyloxyresorufin as substrate; assay type: ADME
# [22] = Cytotoxicity against human MT2 cells after 3 days by XTT assay; assay type: cell-based
# Procedure, shortened: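 Uninfected MT-2 cells were exposed to 10-step 3-fold serial compound dilutions (30 mM DMSO stocks), run in parallel with the antiviral assay. Cell health was read by XTT after 3 days. CC50 was fitted with the same one-site equation as EC50.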
# [23] = Terminal half life in rat at 5 mg/kg, iv; assay type: ADME, organism-based; parameters: dose 5 mg/kg, route intravenous; conditions: in vivo, read-out: beta t1/2 (converted)
# [24] = test system: Rattus norvegicus; test: AUC in rat at 5 mg/kg, po; assay type: ADME, organism-based, Plasma; parameters: dose 5 mg/kg, route oral; conditions: in vivo
# [25] = Cytotoxicity against human lung cancer cell; assay type: cell-based, Cancer cell lines; conditions: lung cancer cells
# [26] = test system: Hepatocyte; test: Cytotoxicity against human hepatocytes up to 200 uM in presence of CYP450 enzymes; assay type: ADME, cell-based
# Procedure, shortened: (§4)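 Hepatocytes in vitro were exposed to concentrations up to 200 μM, with or without expression of each of the four major CYP 450 enzymes.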
# [27] = Lipophilicity, log D at pH 6.5; assay type: physicochemical; conditions: buffer
# Procedure, shortened: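 Log D was measured by the octanol/water shake-flask method using phosphate buffered solution, pH 6.5.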
# [28] = test system: Hepatocyte; test: Cytotoxicity against human hepatocytes up to 200 uM in absence of CYP450 enzymes; assay type: ADME, cell-based; procedure, shortened: as §4
# [29] = Cytotoxicity against human cervical cancer cells; assay type: cell-based, Cancer cell lines
# [30] = target: T2, Cytochrome P450 1A2 (Homo sapiens, UniProt P05177); test: Inhibition of recombinant CYP1A2; assay type: ADME
# T2 sequence (P05177 whole entry): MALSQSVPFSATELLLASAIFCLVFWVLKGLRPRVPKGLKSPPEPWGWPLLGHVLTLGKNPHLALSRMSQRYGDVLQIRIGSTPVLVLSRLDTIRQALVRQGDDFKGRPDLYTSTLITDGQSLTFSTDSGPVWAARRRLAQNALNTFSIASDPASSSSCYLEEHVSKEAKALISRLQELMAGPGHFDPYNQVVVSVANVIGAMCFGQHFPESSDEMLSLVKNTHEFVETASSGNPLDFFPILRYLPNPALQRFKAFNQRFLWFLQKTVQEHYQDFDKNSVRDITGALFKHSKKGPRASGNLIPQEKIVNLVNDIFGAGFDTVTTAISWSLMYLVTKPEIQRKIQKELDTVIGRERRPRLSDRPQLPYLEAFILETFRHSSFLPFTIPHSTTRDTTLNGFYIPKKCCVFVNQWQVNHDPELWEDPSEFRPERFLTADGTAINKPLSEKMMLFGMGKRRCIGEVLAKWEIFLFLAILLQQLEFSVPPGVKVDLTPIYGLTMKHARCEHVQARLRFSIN
# [31] = Cmax in dog at 200 mg/kg; assay type: ADME, organism-based, Canis lupus familiaris; parameters: dose 200 mg/kg; conditions: in vivo; procedure, shortened: as §1
# [32] = Stability at pH 7 after 48 hrs; assay type: physicochemical; conditions: buffer, pH 7, 48 h; procedure, shortened: as §3
# [33] = target: Cytochrome P450 2C19 (Homo sapiens, UniProt P33261); test: Inhibition of recombinant CYP2C19; assay type: ADME
# Chain of Cytochrome P450 2C19 (P33261 whole entry): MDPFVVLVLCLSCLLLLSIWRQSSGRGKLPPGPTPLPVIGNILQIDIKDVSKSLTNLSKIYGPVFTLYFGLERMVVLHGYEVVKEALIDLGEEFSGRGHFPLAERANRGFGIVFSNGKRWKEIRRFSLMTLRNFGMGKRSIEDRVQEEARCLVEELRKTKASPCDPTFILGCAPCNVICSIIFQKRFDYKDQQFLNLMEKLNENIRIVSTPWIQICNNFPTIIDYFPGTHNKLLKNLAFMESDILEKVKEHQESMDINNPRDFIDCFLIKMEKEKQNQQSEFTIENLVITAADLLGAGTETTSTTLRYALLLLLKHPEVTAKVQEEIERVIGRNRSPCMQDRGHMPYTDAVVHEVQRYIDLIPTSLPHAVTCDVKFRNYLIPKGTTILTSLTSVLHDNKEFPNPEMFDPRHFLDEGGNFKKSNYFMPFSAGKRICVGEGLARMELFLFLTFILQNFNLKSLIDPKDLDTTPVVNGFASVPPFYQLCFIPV
# [34] = Inhibition of HIV1 JRFL gp120/CD4 interaction in human HeLa67 cells assessed as inhibition of viral entry after 3 days by luciferase reporter gene assay; assay type: cell-based; procedure, shortened: as §2
# [35] = Cytotoxicity against human T cell; assay type: cell-based; conditions: T cells
# [36] = Cytotoxicity against human larynx cancer cells; assay type: cell-based, Cancer cell lines
# [37] = Ratio of plasma concentration in dog at 5 mg/kg, po to EC50 for HIV1 clinical isolates; assay type: ADME, organism-based; parameters: dose 5 mg/kg, route oral; conditions: in vivo
# [38] = Solubility at pH 1.5; assay type: physicochemical; conditions: buffer
# [39] = target: Cytochrome P450 2D6 (Homo sapiens, UniProt P10635); test: Inhibition of recombinant CYP2D6; assay type: ADME
# Chain of Cytochrome P450 2D6 (P10635 whole entry): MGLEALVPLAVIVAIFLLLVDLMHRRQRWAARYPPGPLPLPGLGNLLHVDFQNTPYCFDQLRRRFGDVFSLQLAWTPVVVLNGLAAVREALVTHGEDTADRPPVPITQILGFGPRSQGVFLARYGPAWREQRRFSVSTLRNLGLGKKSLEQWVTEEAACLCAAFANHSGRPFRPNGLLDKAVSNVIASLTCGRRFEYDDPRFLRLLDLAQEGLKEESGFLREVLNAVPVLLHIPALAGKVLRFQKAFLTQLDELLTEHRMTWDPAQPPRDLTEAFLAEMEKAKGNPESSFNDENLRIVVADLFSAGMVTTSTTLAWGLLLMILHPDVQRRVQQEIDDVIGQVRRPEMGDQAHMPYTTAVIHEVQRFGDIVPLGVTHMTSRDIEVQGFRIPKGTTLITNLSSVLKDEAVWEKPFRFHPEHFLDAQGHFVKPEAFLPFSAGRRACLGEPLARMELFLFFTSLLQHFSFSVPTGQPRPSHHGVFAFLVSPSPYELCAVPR
# [40] = Cytotoxicity against human hepatic cancer cells; assay type: cell-based, Cancer cell lines
# [41] = Aqueous solubility of crystalline form of compound in buffer solution of pH 11 at 25 degC; assay type: physicochemical
# [42] = Aqueous solubility of crystalline form of compound in buffer solution of pH 2.1 at 25 degC; assay type: physicochemical
# [43] = Oral bioavailability in dog at 5 mg/kg; assay type: ADME, organism-based, Canis lupus familiaris; conditions: in vivo
compound,measurement,setting,value
COc1ncc(OC)c2c(C(=O)C(=O)N3CCN(C(=O)c4ccccc4)CC3)c[nH]c12,Activity,[1],Non-toxic
same,solubility,[2],900 µg/mL
same,CC50,[3],≥ 120 µM
same,Ratio,[4],18
same,solubility,[5],250 µg/mL
same,pIC50,[6],< 4.40
same,pIC50,[7],< 4.10
same,CC50,[8],≥ 120 µM
same,Papp,[9],17.8 ×10⁻⁶ cm/s
same,Ratio,[10],18
same,bioavailability,[11],60%
same,half-life,[12],> 100 min
same,pEC50,[13],8.94
same,Stability,[14],Stable
same,pEC50,[15],7.44
same,CC50,[16],≥ 120 µM
same,solubility,[17],40 µg/mL
same,bioavailability,[18],55%
same,pIC50,[19],4.52
same,solubility,[20],40 µg/mL
same,pIC50,[21],< 4.40
same,CC50 at 72 h,[22],> 300 µM
same,half-life,[23],144 min
same,AUC,[24],6.3 µg/h/mL
same,CC50,[25],≥ 120 µM
same,Activity,[26],Non-toxic
same,logD,[27],1.5
same,Activity,[28],Non-toxic
same,CC50,[29],≥ 120 µM
same,pIC50,[30],< 4.40
same,Cmax,[31],33 µM
same,Stability,[32],Stable
same,pIC50,[33],< 4.40
same,pEC50,[34],9.06
same,CC50,[35],≥ 120 µM
same,CC50,[36],≥ 120 µM
same,Ratio,[37],18
same,solubility,[38],900 µg/mL
same,pIC50,[39],< 4.40
same,CC50,[40],≥ 120 µM
COc1ccnc2[nH]cc(C(=O)C(=O)N3CCN(C(=O)c4ccccc4)C[C@H]3C)c12,Papp,[9],5.1 ×10⁻⁶ cm/s
same,bioavailability,[11],24%
same,half-life,[12],37 min
same,pEC50,[13],8.57
same,pEC50,[15],7.21
same,solubility,[17],200 µg/mL
same,CC50 at 72 h,[22],> 300 µM
same,half-life,[23],18 min
same,AUC,[24],0.5 µg/h/mL
same,logD,[27],1.6
same,pEC50,[34],8.83
same,solubility,[41],3300 µg/mL
same,pIC50,[39],5.01
same,solubility,[42],1300 µg/mL
same,bioavailability,[43],77%
C[C@@H]1CN(C(=O)c2ccccc2)CCN1C(=O)C(=O)c1c[nH]c2ncccc12,pIC50,[6],< 4.40
same,pIC50,[7],< 4.10
same,Papp,[9],16.8 ×10⁻⁶ cm/s
same,half-life,[12],49.5 min
same,solubility,[17],936 µg/mL
same,pIC50,[19],5.10
same,pIC50,[21],< 4.40
same,CC50 at 72 h,[22],280 µM
same,logD,[27],1.8
same,pIC50,[30],< 4.40
same,pIC50,[33],5.00
same,pEC50,[34],8.77
same,pIC50,[39],4.77
C[C@@H]1CN(C(=O)c2ccccc2)CCN1C(=O)C(=O)c1c[nH]c2ccccc12,pIC50,[6],< 4.40
same,pIC50,[7],< 4.10
same,Papp,[9],16.9 ×10⁻⁶ cm/s
same,half-life,[12],16.9 min
same,pEC50,[13],8.31
same,solubility,[17],16 µg/mL
same,pIC50,[19],5.28
same,pIC50,[21],< 4.40
same,CC50 at 72 h,[22],200 µM
same,logD,[27],1.9
same,pIC50,[30],< 4.40
same,pIC50,[33],5.59
same,pEC50,[34],8.40
same,pIC50,[39],5.32
C[C@@H]1CN(C(=O)c2ccccc2)CCN1C(=O)C(=O)c1c[nH]c2cnccc12,pIC50,[6],< 4.40
same,pIC50,[7],< 4.10
same,Papp,[9],< 1.5 ×10⁻⁶ cm/s
same,half-life,[12],38.5 min
same,solubility,[17],487 µg/mL
same,pIC50,[19],4.77
same,pIC50,[21],< 4.40
same,CC50 at 72 h,[22],> 300 µM
same,logD,[27],1.5
same,pIC50,[30],< 4.40
same,pIC50,[33],5.14
same,pEC50,[34],7.67
same,pIC50,[39],4.42
C[C@@H]1CN(C(=O)c2ccccc2)CCN1C(=O)C(=O)c1c[nH]c2cccnc12,pIC50,[6],< 4.40
same,pIC50,[7],< 4.10
same,Papp,[9],7.6 ×10⁻⁶ cm/s
same,half-life,[12],> 100 min
same,solubility,[17],932 µg/mL
same,pIC50,[19],< 4.40
same,pIC50,[21],< 4.40
same,CC50 at 72 h,[22],> 300 µM
same,logD,[27],0.9
same,pIC50,[30],< 4.40
same,pIC50,[33],4.44
same,pEC50,[34],8.80
same,pIC50,[39],< 4.40
C[C@@H]1CN(C(=O)c2ccccc2)CCN1C(=O)C(=O)c1c[nH]c2ccncc12,pIC50,[7],< 4.10
same,Papp,[9],1.9 ×10⁻⁶ cm/s
same,half-life,[12],> 100 min
same,solubility,[17],419 µg/mL
same,pIC50,[19],< 4.40
same,CC50 at 72 h,[22],> 300 µM
same,logD,[27],1.2
same,pIC50,[30],< 4.40
same,pIC50,[33],4.77
same,pEC50,[34],6.24
same,pIC50,[39],< 4.40
